Rows were chosen to be rich in hits. Some 1.5% of all compounds tested hit in one or more screens of this group.
NR2E3 ag-1: inhibitors of NR2E3-RetCOR corepressor binding, primary screen, NR2E3 agonist project, biochemical, TR-FRET, GST-NR2E3, biotin-RetCOR; Photoreceptor-specific nuclear receptor (Homo sapiens), Q9Y5X4; 1536-well; inhibition of corepressor binding, % at 4.78 µM; actives 0.12% (n = 320,000); AID 2300, 2010;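 active means percent inhibition above the cutoff of mean plus 3 SD of all tested compounds, set per screening campaign, cut at about 20% in these data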;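 further: 0% = DMSO wells and 100% = biotin wells as full block of FRET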
Target sequence (Q9Y5X4 whole entry, looked up): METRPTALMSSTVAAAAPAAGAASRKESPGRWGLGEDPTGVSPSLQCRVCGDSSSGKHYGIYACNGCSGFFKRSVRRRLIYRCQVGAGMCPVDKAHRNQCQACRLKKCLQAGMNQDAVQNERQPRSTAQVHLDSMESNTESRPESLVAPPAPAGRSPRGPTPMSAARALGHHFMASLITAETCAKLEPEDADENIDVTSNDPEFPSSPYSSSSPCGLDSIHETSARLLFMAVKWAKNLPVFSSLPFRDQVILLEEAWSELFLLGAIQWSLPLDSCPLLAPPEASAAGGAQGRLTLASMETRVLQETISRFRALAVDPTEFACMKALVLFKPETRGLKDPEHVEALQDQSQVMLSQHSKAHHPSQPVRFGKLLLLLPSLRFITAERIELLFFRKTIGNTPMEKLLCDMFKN
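Assay system: NR2E3–RetCOR corepressor complex. Quantity: 1.35 nM GST-NR2E3. Buffer or medium: pH 7.5 Tris-based buffer. Reagent: biotinylated RetCOR corepressor at 7 nM final. Schedule: 5 h at 4 °C. Detection: TR-FRET, emission read at 617 and 671 nm. Replicates: one well per compound, singlicate testing.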
PG9 binder: binders of HIV-1 gp120 antibody PG9, primary screen, biochemical, TR-FRET; HIV-1 gp120 / PG9 antibody interaction; TR-FRET gp120-PG9 antibody binding; inhibition, % at 6.7 µM; actives 0.43% (n = 360,000); AID 624416, 2012; in the data active means inhibition above about 8.5%
NR2E3 ag-2: NR2E3 agonists in two-hybrid cells, primary screen, cell-based, luminescence, CHO-S, Gal4-NCOR/VP16-NR2E3; Photoreceptor-specific nuclear receptor (Homo sapiens), Q9Y5X4; luciferase; inhibition of corepressor binding, % at 3.98 µM; actives 0.35% (n = 360,000); AID 602229, 2012;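 active means inhibition above the mean of all tested compounds plus 3 SD, cut at about 70% in these data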;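 further: 0% = DMSO with NR2E3 transfected cells and 100% = cells lacking NR2E3 construct; higher means lower luciferase signal from less NR2E3 corepressor binding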
Rev-erbA mod: modulators of Rev-erb alpha DNA binding, primary screen, biochemical, FITC-DNA, fluorescence polarization, uHTS | actives 0.79% (n = 370,000) | activity, % at 10 µM | Nuclear receptor subfamily 1 group D member 1 (Homo sapiens), P20393 | AID 1259318, 2017 | Rev-erbα–FITC-DNA binding, 90 min;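 active means activity above about 14%, limit read from the data; passing the limit was not always enough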;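 further: 0% = DMSO wells with 35 nM protein and 100% = DMSO wells with 750 nM protein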
Rev-erbA confirm: modulators of Rev-erb alpha DNA binding, confirmation, biochemical, FITC-DNA, fluorescence polarization, single point; shares compounds with Rev-erbA mod; 90 min; activation, % at 25 µM; actives 61% (n = 3,000); AID 1259319, 2017;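 active means activation at or above a set limit, or at least 3 SD above the negative control mean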;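 further: 0% = 35 nM protein with DMSO and 100% = 750 nM protein high control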
RORg DNA counter: modulation of RORgamma DNA binding, dose response, counter-screen for Rev-erb alpha modulator project, biochemical, fluorescence polarization, FITC-DNA | shares compounds with Rev-erbA mod | purified RORgamma protein-FITC-DNA binding | IC50, µM | actives 8% (n = 910);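 active means Compounds whose fitted half-maximal concentration for disrupting protein-DNA binding is below 10 micromolar; the record names Rev-erb in its text, so the target is in doubt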
Numbers without * were called inactive; i = inactive; . = no result given.

SMILES | NR2E3 ag-1 | PG9 binder | NR2E3 ag-2 | Rev-erbA mod | Rev-erbA confirm | others
CC(=O)c1ccc(N2CCN(c3ccc(C(F)(F)F)cn3)CC2)cc1 | 5 | 1 | -8 | 37* | 29*
COc1ccc2cc(CN(CC3CCCO3)S(=O)(=O)c3ccccc3)c(=O)[nH]c2c1 (stereo not given) | 2 | -2 | -58 | -5 | .
CCN(CC)C(=O)c1[nH]cnc1C(=O)Nc1ccc(C)cc1 | 1 | 3 | -11 | 3 | .
COc1ccc(NC(=O)c2oc3ccccc3c2NC(=O)COc2ccccc2OC)c(OC)c1 | 0 | -2 | -9 | 42* | 31*
CC(=O)OCC(=O)[C@@]1(O)CCC2C3CCC4=CC(=O)CC[C@]4(C)C3C(=O)C[C@@]21C (stereo not given in full) | . | . | . | -1 | .
COc1nc(-c2ccc(C)cc2)ccc1-c1noc(-c2cccnc2)n1 | 1 | 0 | -2 | 22* | 8
CC1(C)O[C@@H]2CC3C4CCC5=CC(=O)C=C[C@]5(C)[C@@]4(F)[C@@H](O)C[C@]3(C)[C@]2(C(=O)CO)O1 (stereo not given in full) | . | . | . | 0 | .
Cc1sc(NC(=O)Cc2ccc3c(c2)OCO3)nc1-c1ccc2c(c1)CCN2C(=O)c1ccccc1F | 6 | -1 | 0 | 45* | 53*
CCOC(=O)c1nn(-c2ccc(F)cc2)c(=O)cc1OCC(=O)Nc1ccc(OCC)cc1 | -2 | -1 | -6 | 19* | -14
N#Cc1nnn2c1nc(N)c1c(F)cccc12 | 0 | 3 | 13 | 4 | .
CC(C)CCSc1nc(N)c(C#N)cc1C#N | 6 | -1 | -43 | 104* | 96* | RORg DNA counter=>40
Cc1ccc(CN2CCCCC(NC(=O)c3ccccc3)C2=O)cc1 (stereo not given) | . | . | . | -1 | .
Cc1ccc(NC(=O)c2sc(Cl)nc2-c2ccccc2)cc1C | -1 | 3 | -18 | 53* | 38* | RORg DNA counter=>40
Cc1ccc(S(=O)(=O)Nc2nc(C)c(C)s2)cc1 | 4 | -1 | -19 | -1 | .
COc1ccc(-n2c(COc3ccccc3)nnc2SCC(=O)Nc2ccc3c(c2)OCCO3)cc1 | . | . | . | 2 | .
CN(C)c1ccc(C(=O)c2ccccc2C(=O)O)c(O)c1 | 1 | -1 | -23 | -3 | .
Cc1ccc(C)c(NC(=O)CN(C)C(=O)c2ccc(-c3cccc(C(F)(F)F)c3)o2)c1 | -1 | 6 | 4 | 22* | 23*
COc1ccccc1N=C1NC(=O)/C(=C/c2ccc(N(C)C)cc2)S1 | 0 | -4 | -84 | 25* | 13
CO[C@H]1C[C@H](O[C@H]2[C@H](C)[C@@H](OC3O[C@H](C)C[C@H](N(C)C)[C@H]3OC(C)=O)[C@@H](C)C[C@]3(CO3)C(=O)[C@H](C)[C@@H](OC(C)=O)[C@@H](C)[C@@H](C)OC(=O)[C@@H]2C)O[C@@H](C)[C@@H]1OC(C)=O (stereo not given in full) | . | . | . | 0 | .
COc1ccc(Cl)cc1-c1nc(-c2ccncc2)no1 | 2 | 3 | -25 | 30* | 9
COc1cccc(CNC(=O)C(C)n2ccc3cc(S(=O)(=O)N4CCCCCC4)ccc32)c1 (stereo not given) | 0 | 0 | -17 | -3 | .
CC1=NN(c2ccccc2)C(=O)/C1=C\C=C1/N(C)c2ccccc2C1(C)C | 5 | -4 | -14 | 79* | 87* | RORg DNA counter=8.6*
COc1cccc(OC)c1-c1nn2c(-c3cc(-c4ccccc4)n[nH]3)nnc2s1 | -14 | -17 | -3 | 65* | 83* | RORg DNA counter=>40
Cc1cc(NC(=O)CSc2nc3cc(C)c(C)cc3cc2C)no1 | 0 | -2 | -4 | 85* | 48* | RORg DNA counter=>40
Cc1ccc(-n2c(N)c(C#N)c(-c3ccccc3)c(C#N)c2=O)cc1 | -4 | 2 | -3 | 22* | 62* | RORg DNA counter=i
CC(C)(C)n1ncc2c(=O)n(CC(=O)N3CCCC3)cnc21 | 0 | 0 | -5 | 1 | .
CC(NC(=O)c1ccc(-c2cc(C(F)(F)F)ccc2Cl)o1)c1ccccc1 (stereo not given) | 3 | 4 | 3 | 30* | 45* | RORg DNA counter=0.78*
Clc1ccc(Sc2cnc3ccccc3n2)cc1 | 6 | 6 | -14 | 32* | 30*
CCN1/C(=C/c2ccc3cc(C)cc(C)c3[n+]2CC)Sc2cc(C)ccc21 | . | -7 | 91* | 31* | 37* | RORg DNA counter=i
